Active and inactive are the calls of the source. The rule behind the calls is not given here.
Columns and labels:
HL-60 [1] = assay: Antiproliferative activity against human HL60 cells assessed as reduction in cell viability measured after 24 hrs; format: functional, cell-based; settings: HL-60, 24 h
[2] = Effect on Ras/Raf/MEK/ERK signaling in human MKN74 cells assessed as change in MEK1/2 expression at 0.5 uM measured up to 24 hrs by Western blot analysis; format: cell-based
Procedure, shortened: (§1)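 MKN-74 cells exposed to 0.5 μM for 0, 6, 12 and 24 h. Ras, Raf, p-MEK1/2, MEK1/2, p-JNK, JNK, p-p38 and p38 immunoblotted, with GAPDH as loading control.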

[3] = molecular target: Mitogen-activated protein kinase; ERK1/ERK2 (Homo sapiens) (UniProt P27361+P28482); assay: Inhibition of ERK1/2 in human MKN74 cells harboring siRNA assessed as reduction in ERK1/2 phosphorylation at 0.5 uM by immunofluorescence assay; format: cell-based
Procedure, shortened: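 MKN-74 cells transfected with ERK1/2-specific or negative-control siRNA for the indicated times, then given 0.5 μM. p-ERK1/2 and p-ERK5 puncta detected by immunocytochemistry.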

[4] = molecular target: Mitogen-activated protein kinase 7 (Homo sapiens) (UniProt Q13164); assay: Inhibition of ERK5 in human MKN74 cells harboring ERK1/2 siRNA assessed as reduction in ERK5 phosphorylation at 0.5 uM by immunofluorescence assay; format: cell-based
Procedure, shortened: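 ERK1/2-specific or negative-control siRNA was transfected into MKN-74 cells for the indicated times, followed by compound at 0.5 μM. p-ERK1/2 and p-ERK5 puncta were detected by immunocytochemistry.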

MKN-74 [5] = assay: Induction of cytoplasmic vacuolization in human MKN74 cells; format: functional, cell-based
[6] = Effect on Ras/Raf/MEK/ERK signaling in human MKN74 cells assessed as change in Ras expression at 0.5 uM measured up to 24 hrs by Western blot analysis; format: cell-based; procedure, shortened: as §1
[7] = Tmax in Sprague-Dawley rat at 10 mg/kg, po by LC-MS analysis; format: ADME, organism-based; settings: in vivo
Procedure, shortened: (§2)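 Two groups of rats (3 per group) received a single dose, either 1 mg/kg i.v. or 10 mg/kg p.o. Plasma concentrations were followed to derive Tmax, Cmax, T1/2, AUC and F. Data are from triple testing (± standard deviation).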

Mus musculus [8] = assay: In vivo inhibition of ERK5 in BALB/c mouse xenografted with human MKN74 cells assessed as reduction in ERK5 phosphorylation at 50 mg/kg, po administered once daily for 16 days measured post-last dose by Western blot analysis; format: functional, organism-based
Procedure, shortened: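 Two individual tumors excised from xenograft mice were lysed. ERK1/2, p-ERK1/2, ERK5 and p-ERK5 detected by western blot.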

[9] = molecular target: Mitogen-activated protein kinase 3 (Homo sapiens) (UniProt P27361); assay: Inhibition of wild-type human full length ERK1 (M1 to P379 residues) expressed in bacterial expression system at 1 uM by Kinomescan method relative to control
Procedure, shortened: (§3)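 KINOMEscan binding assays over a 100-kinase panel, with test compound at 1 μM. Results are given as % inhibition.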

[10] = Effect on Ras/Raf/MEK/ERK signaling in human MKN74 cells assessed as change in Raf expression at 0.5 uM measured up to 24 hrs by Western blot analysis; format: cell-based; procedure, shortened: as §1
MKN-74 [11] = assay: Induction of autophagy in human MKN74 cells harboring ATG5 siRNA assessed as increase in p62 degradation at 0.5 uM by Western blot analysis; format: functional, cell-based
Procedure, shortened: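 MKN-74 cells transfected with ATG5 or negative-control siRNA for the indicated times, then 0.5 μM. ATG5, LC3 and p62 immunoblotted, with GAPDH loading control.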

[12] = Tmax in Sprague-Dawley rat at 1 mg/kg, iv by LC-MS analysis; format: ADME, organism-based; settings: in vivo; procedure, shortened: as §2
[13] = Effect on Ras/Raf/MEK/ERK signaling in human MKN74 cells assessed as change in JNK expression at 0.5 uM measured up to 24 hrs by Western blot analysis; format: cell-based; procedure, shortened: as §1
[14] = molecular target: Mitogen-activated protein kinase 1 (Homo sapiens) (UniProt P28482); assay: Inhibition of ERK2 (unknown origin) at 1 uM by Z'-Lyte assay relative to control
MKN-74 [15] = assay: Induction of autophagy in human MKN74 cells assessed as increase in p62 degradation at 0.5 uM measured after 24 hrs in presence of autophagy inhibitor 3-methyladenine by Western blot analysis; format: functional, cell-based
Procedure, shortened: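 MKN-74 cells given 0.5 μM for 24 h with or without 3-MA; LC3 and p62 immunoblotted.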

Mus musculus [16] = assay: In vivo inhibition of ERK1/2 in BALB/c mouse xenografted with human MKN74 cells assessed as reduction in phosphorylated ERK1/2 expression at 50 mg/kg, po administered once daily for 16 days measured post-last dose by immunohistochemical analysis; format: functional, organism-based
Procedure, shortened: (§4)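 Tumors excised from control and 50 mg/kg p.o.-treated xenograft mice were immunostained for Ki-67, p-ERK1/2 and p-ERK5. Positive-cell percentage quantified and compared with control.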

[17] = molecular target: Mitogen-activated protein kinase 7 (Homo sapiens) (UniProt Q13164); assay: Inhibition of ERK5 (unknown origin) at 1 uM by Z'-Lyte assay relative to control
[18] = molecular target: Mitogen-activated protein kinase 1 (Homo sapiens) (UniProt P28482); assay: Inhibition of wild-type human full length ERK2 (M1 to S360 residues) expressed in bacterial expression system at 1 uM by Kinomescan method relative to control; procedure, shortened: as §3
[19] = molecular target: Mitogen-activated protein kinase 7 (Homo sapiens) (UniProt Q13164); assay: Inhibition of wild-type human partial length ERK5 (M1 to A409 residues) expressed in bacterial expression system at 1 uM by Kinomescan method relative to control; procedure, shortened: as §3
MKN-74 [20] = assay: Antitumor activity against human MKN74 cells xenografted in BALB/c mouse assessed as reduction in tumor weight at 50 mg/kg, po administered once daily for 16 days measured post-last dose; format: functional, organism-based
Procedure, shortened: (§5)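 Female nude mice bearing subcutaneous xenografts (8 per group) received vehicle or 50 mg/kg p.o. once daily for 16 days. Excised tumors weighed and compared with control group.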

[21] = molecular target: Mitogen-activated protein kinase 7 (Homo sapiens) (UniProt Q13164); assay: Inhibition of ERK5 in human MKN74 cells assessed as reduction in ERK5 phosphorylation at T218/Y220 residue at 0.5 uM measured up to 24 hrs by Western blot analysis; format: cell-based
HL-60 [22] = assay: Induction of autophagy in human HL60 cells; format: functional, cell-based
HL-60 [23] = assay: Antitumor activity against human HL60 cells xenografted in BALB/c mouse assessed as reduction in tumor weight at 50 mg/kg, po administered once daily for 16 days measured post-last dose; format: functional, organism-based; procedure, shortened: as §5
Mus musculus [24] = assay: In vivo inhibition of ERK5 in BALB/c mouse xenografted with human MKN74 cells assessed as reduction in phosphorylated ERK5 expression at 50 mg/kg, po administered once daily for 16 days measured post-last dose by immunohistochemical analysis; format: functional, organism-based; procedure, shortened: as §4
[25] = AUC (0 to t) in Sprague-Dawley rat at 10 mg/kg, po by LC-MS analysis; format: ADME, organism-based; settings: in vivo
Procedure, shortened: (§6)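 Rats, two groups of 3; single i.v. dose 1 mg/kg or oral dose 10 mg/kg. Plasma concentration-time profiles used to derive T1/2, Tmax, Cmax, AUC0-t, AUC0-∞ and oral bioavailability. Data from triplicate testing, ± standard deviation.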

[26] = AUC (0 to infinity) in Sprague-Dawley rat at 10 mg/kg, po by LC-MS analysis; format: ADME, organism-based; design: dose 10 mg/kg, route oral, time infinity; settings: in vivo; procedure, shortened: as §6

Chain of Mitogen-activated protein kinase 7 (Homo sapiens) (Q13164 2-816 limits assumed): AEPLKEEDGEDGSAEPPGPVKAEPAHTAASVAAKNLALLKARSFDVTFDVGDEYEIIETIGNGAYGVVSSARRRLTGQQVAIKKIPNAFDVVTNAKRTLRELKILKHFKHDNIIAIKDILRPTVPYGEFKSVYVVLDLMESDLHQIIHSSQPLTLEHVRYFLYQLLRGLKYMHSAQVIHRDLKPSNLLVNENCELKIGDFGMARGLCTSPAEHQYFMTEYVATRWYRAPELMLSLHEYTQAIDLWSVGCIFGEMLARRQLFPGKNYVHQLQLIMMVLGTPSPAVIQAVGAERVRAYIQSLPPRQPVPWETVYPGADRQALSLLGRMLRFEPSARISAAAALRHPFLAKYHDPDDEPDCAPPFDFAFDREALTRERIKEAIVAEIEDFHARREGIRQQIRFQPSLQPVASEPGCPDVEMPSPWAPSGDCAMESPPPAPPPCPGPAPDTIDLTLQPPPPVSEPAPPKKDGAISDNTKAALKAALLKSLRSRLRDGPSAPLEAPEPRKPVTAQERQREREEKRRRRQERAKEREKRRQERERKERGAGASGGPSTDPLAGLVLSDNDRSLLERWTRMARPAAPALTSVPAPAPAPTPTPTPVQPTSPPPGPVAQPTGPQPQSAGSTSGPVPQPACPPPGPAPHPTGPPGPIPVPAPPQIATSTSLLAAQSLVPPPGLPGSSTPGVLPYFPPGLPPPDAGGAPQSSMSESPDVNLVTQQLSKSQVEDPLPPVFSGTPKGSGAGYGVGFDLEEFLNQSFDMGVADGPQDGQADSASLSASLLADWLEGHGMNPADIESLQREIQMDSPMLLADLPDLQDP
Chain of Mitogen-activated protein kinase 1 (Homo sapiens) (P28482 whole entry, the tested form may be a part): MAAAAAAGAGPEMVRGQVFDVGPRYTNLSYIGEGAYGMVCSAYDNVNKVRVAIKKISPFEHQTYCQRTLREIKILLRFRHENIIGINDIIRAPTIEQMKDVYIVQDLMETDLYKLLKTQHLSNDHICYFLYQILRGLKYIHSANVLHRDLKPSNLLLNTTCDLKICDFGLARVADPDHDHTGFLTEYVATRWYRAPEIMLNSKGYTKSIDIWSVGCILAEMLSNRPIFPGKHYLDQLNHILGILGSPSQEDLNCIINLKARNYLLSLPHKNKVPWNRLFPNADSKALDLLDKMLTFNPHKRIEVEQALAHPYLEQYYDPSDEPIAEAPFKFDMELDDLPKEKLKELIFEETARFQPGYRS
Chain of Mitogen-activated protein kinase; ERK1/ERK2 (Homo sapiens) (P27361 whole entry, looked up): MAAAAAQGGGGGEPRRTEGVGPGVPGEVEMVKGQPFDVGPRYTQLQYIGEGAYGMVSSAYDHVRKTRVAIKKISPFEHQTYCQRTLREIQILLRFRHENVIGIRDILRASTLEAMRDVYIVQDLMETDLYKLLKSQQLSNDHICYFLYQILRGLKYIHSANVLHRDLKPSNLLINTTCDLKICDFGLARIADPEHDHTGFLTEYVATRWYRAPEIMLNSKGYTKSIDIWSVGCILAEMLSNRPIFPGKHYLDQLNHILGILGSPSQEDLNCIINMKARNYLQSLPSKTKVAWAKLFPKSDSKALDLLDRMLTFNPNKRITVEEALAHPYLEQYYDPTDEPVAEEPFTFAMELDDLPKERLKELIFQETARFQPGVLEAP
Chain of Mitogen-activated protein kinase; ERK1/ERK2 (Homo sapiens) (P28482 whole entry, looked up): as the sequence (P28482 whole entry, the tested form may be a part) above
Chain of Mitogen-activated protein kinase 3 (Homo sapiens) (P27361 whole entry, the tested form may be a part): as the sequence (P27361 whole entry, looked up) above

NC(=O)c1c(NC(=O)c2ccccc2Cl)sc2c1CCN(C(=S)Nc1ccccc1Cl)C2
IC50 (HL-60 [1]): 1.26 µM | Activity [2]: inactive | inhibition [3]: Active | inhibition [4]: Active | Activity (MKN-74 [5]): Active | Activity [6]: inactive | Tmax [7]: 45 min | inhibition (Mus musculus [8]): Active | inhibition [9]: 94% | Activity [10]: inactive | Activity (MKN-74 [11]): inactive | Tmax [12]: 4.8 min | Activity [13]: inactive | inhibition [14]: 92.7% | Activity (MKN-74 [15]): inactive | inhibition (Mus musculus [16]): Active | inhibition [17]: 89.3% | inhibition [18]: 91% | inhibition [19]: 87% | Activity (MKN-74 [20]): Active | inhibition [21]: Active | Activity (HL-60 [22]): inactive | Activity (HL-60 [23]): Active | inhibition (Mus musculus [24]): Active | AUC(0-t) [25]: 5080 ng·h/mL | AUC(0-inf) [26]: 5180 ng·h/mL
